Only some compounds are listed: those with a hit (about 1.5% of all), similar ones and a draw of the others.
S100A4 inh HTS: blocks human S100A4 binding to myosin IIA peptide | P26447 | S100A4/TAMRA-MyoIIA peptide fluorescence polarization | inhibition, % at 10.7 µM | actives 0.14% (n = 360,000) | AID 652163;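 active means mean inhibition of at least 70% across replicates, with every replicate also reaching that level; inconclusive means mean inhibition reaches 70% but some replicates fall short; inactive means mean inhibition below 70%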
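System – human S100A4 monomer protein, biochemical binding assay · Buffer or medium – Calcium-containing HEPES buffer, pH 7.2 · Timing – 5 min between mix addition and reading · Also added – TAMRA-labelled myosin IIA heavy-chain peptide probe, 5 nM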
SIRT5 block: blocks human SIRT5 desuccinylation of peptide | Q9NXA8 | Purified SirT5, succinyl-peptide AMC, trypsin-coupled fluorescence | inhibition, % at 15 µM | actives 1.1% (n = 330,000) | AID 652115; in the data active means inhibition above about 15%; inconclusive means no clear call, values can overlap the other calls
PDI inh: PDI (human) enzyme inhibition; P07237; PDI insulin aggregation turbidity, A650, 90 min; inhibition, % at 10 µM; actives 0.052% (n = 350,000);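 active means mean inhibition across replicates of 30% or more, whatever share of single replicates reach that level; inconclusive means mean inhibition below 30% while every single replicate reaches 30%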
INS-1E GSIS act: GLuc luminescence reporter in INS-1E cells, primary screen for activators of glucose-dependent secretion of insulin | INS-1E GLuc reporter insulin secretion, 2-3 h | AID 743287 | activation, % at 16.6 µM | actives 0.61% (n = 370,000);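 active means lowest replicate activation of at least 40%, so every replicate reaches that level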;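 further: 0% = median of neutral control wells and 100% = median of IBMX positive control wells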
ERp5 block: inhibitors of human ERp5; ERp5 insulin aggregation, absorbance 650 nm, 90 min; inhibition, % at 9.99 µM; actives 0.05% (n = 350,000); AID 651711;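 active means mean replicate inhibition above about 25%, with every replicate also reaching it, limit read from the data, passing the limit was not always enough; inconclusive means only one of those two criteria met; inactive means neither criterion met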
Target sequence (Q15084 whole entry, looked up): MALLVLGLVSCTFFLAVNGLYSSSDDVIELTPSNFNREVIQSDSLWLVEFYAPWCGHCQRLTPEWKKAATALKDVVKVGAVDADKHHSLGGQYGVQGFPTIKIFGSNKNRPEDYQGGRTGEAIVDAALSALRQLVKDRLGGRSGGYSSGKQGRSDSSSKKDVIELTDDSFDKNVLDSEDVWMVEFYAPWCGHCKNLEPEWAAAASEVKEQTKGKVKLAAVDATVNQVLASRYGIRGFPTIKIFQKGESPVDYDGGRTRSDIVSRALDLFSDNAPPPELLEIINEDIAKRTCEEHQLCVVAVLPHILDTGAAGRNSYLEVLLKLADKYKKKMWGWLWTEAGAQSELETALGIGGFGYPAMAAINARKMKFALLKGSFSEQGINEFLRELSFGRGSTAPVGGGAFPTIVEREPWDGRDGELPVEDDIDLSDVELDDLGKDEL
Starred values were filed as active, the others as inactive; ? = inconclusive; . = not tested or not shown.

SMILES	S100A4 inh HTS	SIRT5 block	PDI inh	INS-1E GSIS act	ERp5 block
O=C(NCCN=C1NS(=O)(=O)c2ccccc21)c1ccco1	?	20.0*	-2.4	15.5	7.3
CCCNC(=O)Nc1ccc2c(c1)C(=O)N(C)C[C@@H](OC)[C@@H](C)CN[C@@H](C)CO2	111.0*	1.7	.	6.6	-1.0
COc1ccc(-c2ccc(C#N)c(SCC(=O)NCc3ccco3)n2)cc1OC	12.0	-40.0	-2.9	50.6*	1.2
COc1ccc(S(=O)(=O)Nc2ccc3c(c2)CC(=O)N([C@H](C)CO)C[C@@H](C)[C@@H](CN(C)Cc2ccc(Oc4ccccc4)cc2)O3)cc1	-14.2	16.1*	.	-1.1	-5.6
C[C@H](CO)N1C[C@H](C)[C@H](CN(C)C(=O)Nc2ccc(F)cc2)Oc2ccc(NC(=O)Nc3ccc(F)cc3)cc2CC1=O	10.7	2.8	.	-7.3	-4.7
O=C(C[C@H]1CC[C@H]2[C@@H](COC[C@H](O)CN2Cc2cccc(F)c2)O1)NCCc1ccncc1	2.3	-2.7	.	-1.5	4.7
CO[C@@H]1CN(C)C(=O)c2ccc(NC(=O)c3nc4ccccc4s3)cc2OC[C@@H](C)N(Cc2cccnc2)C[C@H]1C	.	102.5*	.	-12.3	57.0
Nc1cc(S(=O)(=O)c2ccc(O)c(N)c2)ccc1O	7.7	16.1*	13.4	-1.2	-8.1
COc1cc2c(cc1OC)C1=C(C#N)CC/C(=N\S(=O)(=O)c3cccc(Cl)c3)N1CC2	.	.	-10.9	.	.
COc1ccc(NC(=O)CNC(=O)Cc2cccc3ccccc23)cc1	-39.3	-1.9	-1.8	3.5	-3.4
CCN1CCN(C(=O)CN(CC)S(=O)(=O)c2ccc3ccccc3c2)CC1	-4.3	23.2*	-1.3	9.0	2.7
COc1cccc(NC(=O)N[C@H]2CC[C@@H](CC(=O)Nc3ccc(-c4ccccc4)cc3)O[C@@H]2CO)c1	0.1	5.5	.	-20.5	-1.5
C[C@H]1CN([C@@H](C)CO)C(=O)Cc2cc(NC(=O)Nc3ccc(F)cc3)ccc2O[C@H]1CN(C)C(=O)Nc1ccc(F)cc1	7.1	15.7*	.	-17.5	-3.2
COc1ccc(NC(=O)c2sc3nc(N4CCOCC4)c4c(c3c2N)CC(C)(C)OC4)cc1	1.1	-3.6	-24.9	26.2	-6.2
CCCc1cc(=O)[nH]c2nnc(SCC(=O)N3CC(C)OC(C)C3)n12 (stereo not drawn)	-0.1	-5.1	4.8	55.0*	-1.0
Cc1ccc(N2NC(=O)/C(=C/c3ccc(-c4ccc(Cl)c(C(=O)O)c4)o3)C2=O)cc1	-3.0	5.5	16.0	7.0	-2.6
C[C@H]1CN([C@@H](C)CO)C(=O)c2cccc(NC(=O)c3nc4ccccc4s3)c2O[C@@H]1CN(C)Cc1ccc(C(F)(F)F)cc1	38.5	20.9*	.	-3.4	-0.6
CCC(=O)N(C)C[C@H]1Oc2cc(-c3cccc(F)c3)ccc2S(=O)(=O)N([C@@H](C)CO)C[C@@H]1C	7.1	-2.0	.	-21.2	-4.2
CCNc1nc(NC(C)C)nc(N(C)C#N)n1	0.6	-25.7	-0.6	57.8*	-2.3
O=C(O)c1c2c(nc3ccccc13)/C(=C/c1ccccc1[N+](=O)[O-])CCC2	-3.2	-2.8	-0.1	44.2	3.3
C=CCN(Cc1ccc(OC)c(OC)c1)C(=O)N1CCOCC1	24.4	0.3	22.4	53.1*	10.7
O=C(NCC1CC1)[C@@H]1[C@@H](CO)[C@@H]2Cn3c(ccc(-c4cccc(F)c4)c3=O)[C@@H]2N1CC1CCCC1	-20.0	.	.	-14.1	.
COc1ccc(C#Cc2ccc3c(c2)[C@]2(C(=O)N3)[C@H](C(=O)N3CCc4cc(OC)c(OC)cc4C3)[C@H]3C(=O)O[C@H](c4ccccc4)[C@H](c4ccccc4)N3[C@@H]2c2ccc(OCCO)cc2)cc1	8.7	-3.6	.	.	2.8
O=C(C[C@H]1C[C@H]2c3cc(NC(=O)Cc4ccncc4)ccc3O[C@H]2[C@H](CO)O1)NCCN1CCCCC1	-1.0	1.5	.	12.1	-4.4
CCOC(=O)c1ccccc1NC(=O)c1n[nH]c(=O)c2ccccc12	.	.	11.8	82.3*	.
CNC[C@@H]1Oc2cc(-c3cccc(C(=O)N(C)C)c3)ccc2S(=O)(=O)N([C@@H](C)CO)C[C@H]1C	-7.4	-4.1	.	-6.2	-11.5
COc1ccc(-c2cc(NC=O)c3ncc(-c4ccc(OC)c(OC)c4)n3c2)cc1OC	-15.2	-1.0	-14.2	.	5.3
CCc1nnc(N2C(=O)c3ccccc3C2(O)c2ccccc2)s1 (stereo not drawn)	8.0	13.8	-3.5	41.7*	-1.7
Cc1ccc(S(=O)(=O)N[C@@H]2C=C[C@H](CC(=O)NCCCN(C)C)O[C@@H]2CO)cc1	16.4	0.3	.	-8.0	0.7
O=C(C[C@@H]1C[C@@H]2c3cc(NC(=O)C4CCC4)ccc3O[C@@H]2[C@@H](CO)O1)NC1CCCCC1	-3.0	-3.5	.	7.8	1.1

Screening data from PubChem BioAssay.
